Bridge positions count the residues as written; N and C are the ends. Square brackets hold non-standard residues; d marks the D form. Peptide text beside a SMILES is read from it. * marks the point of attachment. Ileψ(thiazoline)Cys = CC[C@H](C)[C@H](N)C1=N[C@H](C(=O)*)CS1; dOrn = NCCC[C@@H](N)C(=O)O
Tests used:
HeLa = test: Cytotoxicity against human HeLa cells assessed as reduction in cell viability at <300 uM after 24 hrs at 310 K by MTT assay; type: cell-based
Procedure, shortened: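 HeLa cells were grown overnight in DMEM with 10% FBS, then exposed to serial dilutions starting at 300 μM in medium with 5% FBS for 24 h at 310 K under 5% CO2. MTT was added for a further 4 h and formazan absorbance read at 490 nm. Three independent experiments in duplicate.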

[1] = Hemolytic activity against mouse RBC at 300 uM after 1 hr at 310 K; type: ADME, cell-based, Erythrocyte; settings: mouse red blood cells (erythrocytes), read-out: Activity
Procedure, shortened: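 Fresh mouse red cells were washed six times and suspended at 1 × 10^8 cells/mL in PBS. Peptides at 2.3–300 μM were added for 1 h at 310 K. After centrifugation, hemoglobin in the supernatant was read at 576 nm. PBS served as 0% and 0.1% Triton X-100 as 100% lysis. Three independent experiments in duplicate.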

Insulin-degrading enzyme = target: T1, Insulin-degrading enzyme (Mus musculus, UniProt Q9JHR7); test: Inhibition of mouse His-tagged IDE (42 to 1019 residues) using fluorophore/quencher-tagged RPPGFSAFK(Dnp)-OH peptide as substrate preincubated for 10 mins followed by substrate addition measured over 5 mins by TR-FRET assay
T1 sequence (Q9JHR7 whole entry): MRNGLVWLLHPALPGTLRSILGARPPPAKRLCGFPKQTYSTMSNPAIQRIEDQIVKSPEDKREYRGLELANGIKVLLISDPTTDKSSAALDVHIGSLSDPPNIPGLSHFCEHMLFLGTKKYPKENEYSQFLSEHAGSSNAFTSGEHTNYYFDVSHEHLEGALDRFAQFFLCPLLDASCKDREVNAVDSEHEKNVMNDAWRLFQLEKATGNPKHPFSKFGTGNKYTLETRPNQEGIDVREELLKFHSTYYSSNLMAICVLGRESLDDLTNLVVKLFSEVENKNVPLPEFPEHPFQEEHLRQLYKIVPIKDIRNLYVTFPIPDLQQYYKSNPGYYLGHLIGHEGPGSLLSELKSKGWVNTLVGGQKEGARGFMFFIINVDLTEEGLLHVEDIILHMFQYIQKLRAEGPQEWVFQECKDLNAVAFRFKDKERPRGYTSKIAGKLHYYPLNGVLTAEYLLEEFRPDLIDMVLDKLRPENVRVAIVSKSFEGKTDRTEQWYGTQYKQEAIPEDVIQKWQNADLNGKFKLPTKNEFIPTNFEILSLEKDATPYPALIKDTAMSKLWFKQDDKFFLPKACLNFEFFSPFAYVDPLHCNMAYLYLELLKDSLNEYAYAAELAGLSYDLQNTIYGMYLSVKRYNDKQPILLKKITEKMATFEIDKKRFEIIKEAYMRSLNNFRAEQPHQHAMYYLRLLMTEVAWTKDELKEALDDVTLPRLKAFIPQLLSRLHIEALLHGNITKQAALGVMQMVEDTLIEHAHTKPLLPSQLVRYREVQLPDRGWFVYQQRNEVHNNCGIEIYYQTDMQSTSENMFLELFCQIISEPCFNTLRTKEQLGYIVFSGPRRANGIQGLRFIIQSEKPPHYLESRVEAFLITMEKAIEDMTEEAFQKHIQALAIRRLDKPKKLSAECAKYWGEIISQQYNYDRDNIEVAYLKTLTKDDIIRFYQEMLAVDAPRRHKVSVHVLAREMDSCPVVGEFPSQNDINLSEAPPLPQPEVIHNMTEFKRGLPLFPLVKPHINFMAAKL

[2] = Drug uptake in human HeLa cells at 5 uM using FITC-labeled compound after 2 hrs at 310 K by DAPI-staining based confocal microscopy; type: ADME, cell-based
[3] = Drug uptake in human HeLa cells at 5 uM using FITC-labeled compound after 2 hrs at 310 K by trypan blue-fluorescence based FACS analysis; type: ADME, cell-based
Procedure, shortened: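 HeLa cells were grown overnight in DMEM with 10% FBS, then given 5 μM FITC-labelled peptide in FBS-free medium for 2 h at 310 K. Cells were washed with PBS and 0.4% trypan blue, trypsinized and washed. Mean fluorescence was measured by flow cytometry with gated cell counts. Three independent experiments.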

SMILES	IC50 (Insulin-degrading enzyme) [nM]	also measured
CC(=O)N[C@@H](CCC(=O)O)C(=O)N[C@@H](Cc1ccccc1)C(=O)N[C@@H](CC(C)C)C(=O)N[C@@H](Cc1c[nH]c2ccccc12)C(=O)N[C@@H](C)C(=O)NCC(=O)N1CCC[C@@H]1C(=O)N1CCC[C@H]1C(=O)N[C@@H](Cc1ccc(O)cc1)C(=O)N[C@@H](C)C(=O)N[C@@H](CS)C(=O)N[C@H](C(=O)NCC(=O)N[C@@H](CCCNC(=N)N)C(=O)N[C@@H](CC(C)C)C(=O)N[C@@H](CCC(=O)O)C(N)=O)C(C)C		Activity (HeLa): Non-Toxic; hemolysis at 1 h, 300 µM [1]: < 10%
CC[C@H](C)[C@H](N)C1=N[C@H](C(=O)N[C@@H](CC(C)C)C(=O)N[C@H](CCC(=O)O)C(=O)N[C@H](C(=O)N[C@H]2CCCCNC(=O)[C@H](CC(N)=O)NC(=O)[C@@H](CC(=O)O)NC(=O)[C@H](Cc3cnc[nH]3)NC(=O)[C@@H](Cc3ccccc3)NC(=O)[C@H]([C@@H](C)CC)NC(=O)[C@@H](CCCN)NC2=O)[C@@H](C)CC)CS1 [BACITRACIN] ({Ileψ(thiazoline)Cys}-L[dE]IK[dOrn]I[dF]H[dD]N; lactam 4-C)	> 200000	
CC(C)C[C@H](NC(=O)[C@H](C)NC(=O)[C@H](CCC(=O)O)NC(=O)[C@@H]1CCCN1C(=O)[C@H]1CCCN1C(=O)[C@H](Cc1ccccc1)NC(=O)[C@@H](N)CCCNC(=N)N)C(=O)N[C@@H](Cc1ccc(O)cc1)C(N)=O	> 20000	
CC(C)C[C@H](NC(=O)[C@H](C)NC(=O)[C@H](CCC(=O)O)NC(=O)[C@@H]1CCCN1C(=O)[C@H]1CCCN1C(=O)[C@H](Cc1ccccc1)NC(=O)[C@@H](N)CCCNC(=N)N)C(=O)N[C@@H](Cc1ccc(O)cc1)C(=O)N[C@@H](CC(C)C)C(=O)N[C@H](C(N)=O)C(C)C	> 20000	
CC(C)C[C@H](NC(=O)[C@H](C)NC(=O)[C@@H](N)CCC(=O)O)C(=O)N[C@@H](Cc1ccc(O)cc1)C(=O)N[C@@H](CC(C)C)C(=O)N[C@H](C(=O)N[C@@H](CS)C(=O)NCC(N)=O)C(C)C (H-EALYLVCG-NH2)	230	

The next lines start with results.

IC50 (Insulin-degrading enzyme) [nM]	SMILES	also measured
74	CC(C)C[C@H](NC(=O)[C@H](C)NC(=O)[C@H](CCC(=O)O)NC(=O)[C@@H]1CCCN1C(=O)[C@H]1CCCN1C(=O)[C@H](Cc1ccccc1)NC(=O)[C@H](CCCNC(=N)N)NC(=O)[C@H](Cc1c[nH]c2ccccc12)NC(=O)[C@@H](N)CCC(=O)O)C(=O)N[C@@H](Cc1ccc(O)cc1)C(=O)N[C@@H](CC(C)C)C(=O)N[C@H](C(=O)N[C@H](CS)C(=O)NCC(N)=O)C(C)C	Drug uptake [2]: Active; Drug uptake [3]: Active
60	CC(C)C[C@H](NC(=O)[C@@H]1CSC[C@H](NC(=O)[C@H](Cc2ccccc2)NC(=O)[C@H](CCCNC(=N)N)NC(=O)[C@H](Cc2c[nH]c3ccccc23)NC(=O)[C@@H](N)CCC(=O)O)C(=O)NCC(=O)N2CCC[C@@H]2C(=O)N2CCC[C@H]2C(=O)N[C@@H](CCC(=O)O)C(=O)N1)C(=O)N[C@@H](Cc1ccc(O)cc1)C(=O)N[C@@H](CC(C)C)C(=O)N[C@H](C(=O)N[C@H](CS)C(=O)NCC(N)=O)C(C)C	
170	CC(C)C[C@H](NC(=O)[C@H](C)NC(=O)[C@@H](N)CCC(=O)O)C(=O)N[C@@H](Cc1ccc(O)cc1)C(=O)N[C@@H](CC(C)C)C(=O)N[C@H](C(=O)N[C@@H](CS)C(=O)NCC(=O)N1CCC[C@@H]1C(=O)N1CCC[C@H]1C(=O)N[C@@H](Cc1ccccc1)C(=O)N[C@@H](CCCNC(=N)N)C(=O)N[C@@H](Cc1c[nH]c2ccccc12)C(=O)N[C@@H](CCC(=O)O)C(N)=O)C(C)C	
44	CC(C)C[C@H](NC(=O)[C@@H]1CNC(=O)C[C@H](NC(=O)[C@H](Cc2ccccc2)NC(=O)[C@H](CCCNC(=N)N)NC(=O)[C@H](Cc2c[nH]c3ccccc23)NC(=O)[C@@H](N)CCC(=O)O)C(=O)NCC(=O)NCC(=O)NCC(=O)N2CCC[C@@H]2C(=O)N2CCC[C@H]2C(=O)N[C@@H](CCC(=O)O)C(=O)N1)C(=O)N[C@@H](Cc1ccc(O)cc1)C(=O)N[C@@H](CC(C)C)C(=O)N[C@H](C(=O)N[C@@H](CS)C(=O)NCC(N)=O)C(C)C	Drug uptake [2]: Active; Drug uptake [3]: Active
300	CC(C)C[C@H](NC(=O)[C@H](C)NC(=O)[C@H](CCC(=O)O)NC(=O)CNC(=O)CNC(=O)[C@H](Cc1ccccc1)NC(=O)[C@H](CCCNC(=N)N)NC(=O)[C@H](Cc1c[nH]c2ccccc12)NC(=O)[C@@H](N)CCC(=O)O)C(=O)N[C@@H](Cc1ccc(O)cc1)C(=O)N[C@@H](CC(C)C)C(=O)N[C@H](C(=O)N[C@@H](CS)C(=O)NCC(N)=O)C(C)C (H-EWRFGGEALYLVCG-NH2)	Drug uptake [2]: Active; Drug uptake [3]: Active; hemolysis at 1 h, 300 µM [1]: < 10%
86	CC(C)C[C@H](NC(=O)[C@H](C)NC(=O)[C@H](CCC(=O)O)NC(=O)[C@@H]1CCCN1C(=O)[C@H]1CCCN1C(=O)[C@H](Cc1ccccc1)NC(=O)[C@H](CCCNC(=N)N)NC(=O)[C@H](Cc1c[nH]c2ccccc12)NC(=O)[C@@H](N)CCC(=O)O)C(=O)N[C@@H](Cc1ccc(O)cc1)C(=O)N[C@@H](CC(C)C)C(=O)N[C@H](C(N)=O)C(C)C	
77	CC(C)C[C@H](NC(=O)[C@@H]1CSC[C@H](NC(=O)[C@H](Cc2ccccc2)NC(=O)[C@H](CCCNC(=N)N)NC(=O)[C@H](Cc2c[nH]c3ccccc23)NC(=O)[C@@H](N)CCC(=O)O)C(=O)NCC(=O)NCC(=O)NCC(=O)N2CCC[C@@H]2C(=O)N2CCC[C@H]2C(=O)N[C@@H](CCC(=O)O)C(=O)N1)C(=O)N[C@@H](Cc1ccc(O)cc1)C(=O)N[C@@H](CC(C)C)C(=O)N[C@H](C(=O)N[C@H](CS)C(=O)NCC(N)=O)C(C)C	
601	CC(C)C[C@H](NC(=O)[C@H](C)NC(=O)[C@H](CCC(=O)O)NC(=O)[C@@H]1CCCN1C(=O)[C@H]1CCCN1C(=O)[C@H](Cc1ccccc1)NC(=O)[C@H](CCCNC(=N)N)NC(=O)[C@H](Cc1c[nH]c2ccccc12)NC(=O)[C@@H](N)CCC(=O)O)C(=O)N[C@@H](Cc1ccc(O)cc1)C(N)=O	
